Assay results taken from ChEMBL document CHEMBL4831540, “Discovery of Aficamten (CK-274), a Next-Generation Cardiac Myosin Inhibitor for the Treatment of Hypertrophic Cardiomyopathy” (J Med Chem, 2021).
Converted amounts (≈) assume the structure as drawn.

Experiments:
Cytochrome P450 2C9 = Cytochrome P450 2C9 (Homo sapiens, UniProt P11712); experiment: Inhibition of CYP2C9 in human liver microsomes assessed as diclofenac 4'-hydroxylation reaction incubated for 30 mins in presence of NADP by LC-MS/MS analysis; type: ADME
Sequence of Cytochrome P450 2C9 (P11712 whole entry): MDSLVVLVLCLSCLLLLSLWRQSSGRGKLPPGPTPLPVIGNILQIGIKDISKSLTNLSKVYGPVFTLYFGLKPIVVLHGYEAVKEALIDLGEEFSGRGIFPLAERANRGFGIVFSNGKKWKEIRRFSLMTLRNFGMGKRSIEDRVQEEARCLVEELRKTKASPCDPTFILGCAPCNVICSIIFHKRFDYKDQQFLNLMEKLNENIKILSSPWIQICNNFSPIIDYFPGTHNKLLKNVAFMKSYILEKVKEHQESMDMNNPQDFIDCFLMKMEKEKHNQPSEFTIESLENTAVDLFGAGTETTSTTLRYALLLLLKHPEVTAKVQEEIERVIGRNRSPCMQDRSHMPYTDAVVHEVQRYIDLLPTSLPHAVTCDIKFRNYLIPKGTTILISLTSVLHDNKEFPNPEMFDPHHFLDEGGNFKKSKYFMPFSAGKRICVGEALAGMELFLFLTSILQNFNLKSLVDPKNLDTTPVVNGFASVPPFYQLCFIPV

[1] = Half life in Beagle dog at 1 mg/kg, iv; type: ADME, organism-based, Canis lupus familiaris; details: in vivo
In short: (§1)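 Multi-species PK study in male animals, n = 3 per group (dog IV arm n = 2). Iv and oral dosing with plasma concentration–time profiles yielding Cmax, tmax, AUC0–t, CL, Vss, t1/2 and F.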

[2] = Clearance in mouse at 0.5 mg/kg, iv; type: ADME, organism-based; details: in vivo; in short: as §1
Cytochrome P450 2B6 = molecular target: T1, Cytochrome P450 2B6 (Homo sapiens, UniProt P20813); experiment: Inhibition of CYP2B6 in human liver microsomes assessed as bupropion hydroxylation reaction incubated for 30 mins in presence of NADP by LC-MS/MS analysis; type: ADME
T1 sequence (P20813 whole entry): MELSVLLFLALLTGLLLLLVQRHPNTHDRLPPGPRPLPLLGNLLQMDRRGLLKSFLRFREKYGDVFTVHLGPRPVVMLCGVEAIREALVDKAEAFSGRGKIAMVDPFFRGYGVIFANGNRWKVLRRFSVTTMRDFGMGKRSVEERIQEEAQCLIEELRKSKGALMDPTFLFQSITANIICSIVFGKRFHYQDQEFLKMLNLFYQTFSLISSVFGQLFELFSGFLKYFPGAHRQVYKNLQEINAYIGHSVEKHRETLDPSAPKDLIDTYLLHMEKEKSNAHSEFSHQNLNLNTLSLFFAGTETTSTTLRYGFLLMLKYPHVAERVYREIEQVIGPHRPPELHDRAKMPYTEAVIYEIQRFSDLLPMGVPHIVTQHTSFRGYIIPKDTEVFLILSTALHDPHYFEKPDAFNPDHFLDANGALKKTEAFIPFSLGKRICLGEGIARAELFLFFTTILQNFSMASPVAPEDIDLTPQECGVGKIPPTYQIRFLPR

[3] = Oral bioavailability in Sprague-Dawley rat at 3 mg/kg; type: ADME, organism-based; details: in vivo
In short: (§2)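 Single iv or oral doses in male animals, 3 per group except dog iv (2 animals). Plasma concentration–time profiles gave Cmax, tmax, AUC0–t, clearance, steady-state volume of distribution, half-life and bioavailability.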

[4] = Volume of distribution at steady state in cynomolgus monkey at 1 mg/kg, iv; type: ADME, organism-based, Macaca fascicularis; details: in vivo, read-out: Vdss; in short: as §2
[5] = Solubility of the compound at pH 6.8 by shake flask method; type: physicochemical; details: buffer
In short: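 Shake-flask solubility at pH 6.8; solid form not characterized.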

[6] = Metabolic stability in human liver microsomes assessed as intrinsic clearance measured upto 90mins by HPLC/MS/MS analysis; type: ADME, Microsome; details: read-out: CLH
Rattus norvegicus [7] = experiment: Anti-hypertrophic cardiomyopathy in po dosed Sprague-Dawley rat assessed as reduction in fractional shortening measured upto 24 hrs by echocardiography; type: functional, organism-based
In short: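 Normal Sprague–Dawley rats were given single oral doses of 0.5–4 mg/kg. Left ventricular dimensions and fractional shortening were measured by echocardiography at selected time points over 24 h, relative to vehicle treatment.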

[8] = Tmax in Sprague-Dawley rat at 8 mg/kg, po; type: ADME, organism-based; details: in vivo; in short: as §2
[9] = Half life in mouse at 1 mg/kg, po; type: ADME, organism-based; details: in vivo; in short: as §1
[10] = Plasma protein binding in Beagle dog assessed as unbound fraction; type: ADME, Canis lupus familiaris
[11] = Ratio of IC50 to IC10 for anti-hypertrophic cardiomyopathy in po dosed Sprague-Dawley rat assessed as reduction in fractional shortening measured upto 24 hrs by echocardiography; type: functional; details: time hrs <=24
In short: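 Sprague–Dawley rats received single oral doses from 0.5 to 4 mg/kg. LV dimensions and fractional shortening were read by echocardiography at set times over 24 h, with blood drawn at each reading for compound level. Concentrations giving 50% and 10% FS reduction were derived, and their IC50/IC10 ratio was calculated.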

[12] = Plasma protein binding in rat assessed as unbound fraction; type: ADME, cell-free
[13] = Plasma protein binding in Sprague-Dawley rat assessed as unbound fraction; type: ADME
[14] = Half life in mouse at 0.5 mg/kg, iv; type: ADME, organism-based; details: in vivo; in short: as §1
[15] = Volume of distribution at steady state in Beagle dog at 1 mg/kg, iv; type: ADME, organism-based, Canis lupus familiaris; details: in vivo; in short: as §2
[16] = Oral bioavailability in Sprague-Dawley rat at 8 mg/kg; type: ADME, organism-based; details: in vivo; in short: as §2
Rattus norvegicus [17] = experiment: Anti-hypertrophic cardiomyopathy in po dosed Sprague-Dawley rat assessed as reduction in fractional shortening by measuring free concentration measured upto 24 hrs by echocardiography; type: functional; details: time hrs <=24
In short: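 Sprague–Dawley rats received single oral doses of 0.5–4 mg/kg, with fractional shortening measured by echocardiography over 24 h. Blood was sampled at each echo time point. Plasma levels were converted to free concentrations using rat plasma protein binding, and free IC10 and IC50 were derived from the FS reduction–concentration relationship.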

[18] = Clearance in Sprague-Dawley rat at 0.5 mg/kg; type: ADME, organism-based; details: in vivo
Cytochrome P450 2C8 = molecular target: T2, Cytochrome P450 2C8 (Homo sapiens, UniProt P10632); experiment: Inhibition of CYP2C8 in human liver microsomes assessed as paclitaxel 6a-hydroxylation reaction incubated for 30 mins in presence of NADP by LC-MS/MS analysis; type: ADME
T2 sequence (P10632 whole entry): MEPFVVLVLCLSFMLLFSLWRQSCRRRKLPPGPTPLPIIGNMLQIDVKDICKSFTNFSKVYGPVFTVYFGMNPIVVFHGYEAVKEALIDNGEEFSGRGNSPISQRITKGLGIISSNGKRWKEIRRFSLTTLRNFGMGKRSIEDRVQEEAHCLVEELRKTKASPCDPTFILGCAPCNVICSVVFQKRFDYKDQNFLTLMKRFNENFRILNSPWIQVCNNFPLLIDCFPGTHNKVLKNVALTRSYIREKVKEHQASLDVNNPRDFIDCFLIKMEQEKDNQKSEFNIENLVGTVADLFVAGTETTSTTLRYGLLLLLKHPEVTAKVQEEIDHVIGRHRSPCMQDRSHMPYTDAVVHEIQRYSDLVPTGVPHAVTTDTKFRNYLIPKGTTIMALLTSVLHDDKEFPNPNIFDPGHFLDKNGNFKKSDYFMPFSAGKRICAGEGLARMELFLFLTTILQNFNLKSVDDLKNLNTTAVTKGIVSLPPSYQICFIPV

[19] = Cmax in cynomolgus monkey at 1 mg/kg, po; type: ADME, organism-based, Macaca fascicularis; parameters: route oral, dose 1 mg/kg; details: in vivo; in short: as §1

IC50 (Cytochrome P450 2C9): > 100 µM
half-life [1]: 33.8 h
clearance [2]: 8.8 mL/min/kg
IC50 (Cytochrome P450 2B6): > 100 µM
bioavailability [3]: 58%
Vd [4]: 7.76 L/kg
solubility thermodynamic [5]: 97 µM (≈ 32.7 µg/mL)
CLint scaled [6]: < 11 mL/min/kg
Tmax [8]: 0.58 h
half-life [9]: 3.4 h
fraction unbound [10]: 0.251
fraction unbound [12]: 0.018
fraction unbound [13]: 0.018
half-life [14]: 4.5 h
Vd [15]: 10.5 L/kg
bioavailability [16]: 79%
clearance [18]: 2 mL/min/kg
IC50 (Cytochrome P450 2C8): > 100 µM
Cmax [19]: 65 ng/mL
Structure (SMILES): CCc1nc(-c2ccc3c(c2)CC[C@H]3NC(=O)c2cnn(C)c2)no1 [AFICAMTEN]
IC10 (Rattus norvegicus [7]; Rattus norvegicus, Sprague-Dawley, 24 h): 0.8 µM
IC50 (Rattus norvegicus [7]; time hrs <=24): 7.9 µM
Ratio [11]: 9.9
IC10 (Rattus norvegicus [17]): 0.0144 µM
